Source: ChEMBL document CHEMBL1212938, “Inhibition of mycobacterial replication by pyrimidines possessing various C-5 functionalities and related 2'-deoxynucleoside analogues using in vitro and in vivo models” (J Med Chem, 2010)
Converted amounts (≈) assume the structure as drawn. The source made the active and inactive calls. No cut-off for these calls is given here.

Tests used:
Staphylococcus aureus = test: Antibacterial activity against Staphylococcus aureus at 100 ug/ml after 16 to 20 hrs by broth microdilution method; assay type: functional, organism-based
[1] = system: Staphylococcus epidermidis; test: Antibacterial activity against Staphylococcus epidermidis at 100 ug/ml after 16 to 20 hrs by broth microdilution method; assay type: functional, organism-based
Enterococcus faecalis = test: Antibacterial activity against Enterococcus faecalis at 100 ug/ml after 16 to 20 hrs by broth microdilution method; assay type: functional, organism-based
Streptococcus pneumoniae = test: Antibacterial activity against Streptococcus pneumoniae at 100 ug/ml after 16 to 20 hrs by broth microdilution method; assay type: functional, organism-based
Streptococcus pyogenes = test: Antibacterial activity against Streptococcus pyogenes at 100 ug/ml after 16 to 20 hrs by broth microdilution method; assay type: functional, organism-based
Salmonella typhimurium = test: Antibacterial activity against Salmonella Typhimurium at 100 ug/ml after 16 to 20 hrs by broth microdilution method; assay type: functional, organism-based; details: Salmonella enterica subsp. enterica serovar Typhimurium
Escherichia coli = test: Antibacterial activity against Escherichia coli at 100 ug/ml after 16 to 20 hrs by broth microdilution method; assay type: functional, organism-based
Proteus vulgaris = test: Antibacterial activity against Proteus vulgaris at 100 ug/ml after 16 to 20 hrs by broth microdilution method; assay type: functional, organism-based
Pseudomonas aeruginosa = test: Antibacterial activity against Pseudomonas aeruginosa at 100 ug/ml after 16 to 20 hrs by broth microdilution method; assay type: functional, organism-based
Bacillus subtilis = test: Antibacterial activity against Bacillus subtilis at 100 ug/ml after 16 to 20 hrs by broth microdilution method; assay type: functional, organism-based
Listeria monocytogenes = test: Antibacterial activity against Listeria monocytogenes at 100 ug/ml after 16 to 20 hrs by broth microdilution method; assay type: functional, organism-based
[2] = system: Mycobacterium tuberculosis; test: Antitubercular activity against Mycobacterium tuberculosis H37Ra after 6 days by microplate alamar blue assay; assay type: functional; details: 144 h
Outline: (§1)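 MABA run in 7H9GC medium, with drug diluted from DMSO stocks made at 100× the highest final concentration. Final levels were 100, 50, 10, 5, 2.5 and 1 μg/mL in triplicate, and the experiment was done three times. Inoculum was 2.5 × 10⁵ CFU/mL final. Alamar Blue plus Tween-80 was added once bacteria-only control wells turned pink, from day 6 on, and plates were read visually and by fluorescence after 24 h. Visual MIC is the lowest concentration preventing the blue-to-pink change. Mean percent inhibition was taken relative to bacteria-only and medium-only wells.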

[3] = system: Mycobacterium tuberculosis; test: Antitubercular activity against Mycobacterium tuberculosis H37Ra at 100 ug/ml after 6 days by microplate alamar blue assay; assay type: functional; details: 144 h; outline: as §1
[4] = system: Mycobacterium tuberculosis; test: Antitubercular activity against Mycobacterium tuberculosis H37Ra at 50 ug/ml after 6 days by microplate alamar blue assay; assay type: functional; details: 144 h; outline: as §1
[5] = system: Mycobacterium tuberculosis; test: Antitubercular activity against Mycobacterium tuberculosis H37Ra at 10 ug/ml after 6 days by microplate alamar blue assay; assay type: functional; details: 144 h; outline: as §1
[6] = Cytotoxicity against human HuH7 cells assessed as cell viability after 2 days by XTT assay; assay type: cell-based, Huh-7; details: HuH7 cells
Outline: (§2)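 Huh-7 cells seeded at 1 × 10⁵ cells/well and left to attach 6-8 h. Medium then replaced with compound at 200, 100, 50, 10 or 1 μg/mL, with a DMSO control, and incubated 2 days at 37 °C. Viability by XTT, absorbance read at 450-500 nm.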

[7] = Cytotoxicity against human HuH7 cells assessed as cell viability at 200 ug/ml after 2 days by XTT assay; assay type: cell-based; details: huh-7, 48 h; outline: as §2
[8] = Cytotoxicity against human HuH7 cells assessed as cell viability at > 200 ug/ml after 2 days by [3H]thymidine incorporation assay; assay type: cell-based; details: huh-7, 48 h

SMILES | Activity (Staphylococcus aureus) | Activity [1] | Activity (Enterococcus faecalis) | Activity (Streptococcus pneumoniae) | Activity (Streptococcus pyogenes) | Activity (Salmonella typhimurium) | Activity (Escherichia coli) | Activity (Proteus vulgaris) | Activity (Pseudomonas aeruginosa) | Activity (Bacillus subtilis) | Activity (Listeria monocytogenes) | MIC50 [2] | inhibition at 100 µg/mL [3] | inhibition at 50 µg/mL [4] | inhibition at 10 µg/mL [5] | CC50 at 48 h [6] | Activity [7] | Activity [8]
O=C(O)C(I)C(O)c1c[nH]c(=O)[nH]c1=O (stereo not given) | inactive | inactive | inactive | inactive | inactive | inactive | inactive | inactive | inactive | – | – | – | – | – | – | – | – | –
CCCCCCCCCCCCC#Cc1c[nH]c(=O)[nH]c1=O | inactive | inactive | inactive | inactive | inactive | inactive | inactive | inactive | inactive | inactive | inactive | – | – | – | – | – | – | –
COC(CI)c1c[nH]c(=O)[nH]c1=O (stereo not given) | inactive | inactive | inactive | inactive | inactive | inactive | inactive | inactive | inactive | – | – | – | – | – | – | – | – | –
O=c1[nH]cc(C#Cc2ccccc2)c(=O)[nH]1 | inactive | inactive | inactive | inactive | inactive | inactive | inactive | inactive | inactive | inactive | inactive | > 10 µg/mL | 90% | 90% | 40% | > 100 µg/mL | Non-toxic | Non-toxic
COC(CBr)c1c[nH]c(=O)[nH]c1=O (stereo not given) | inactive | inactive | inactive | inactive | inactive | inactive | inactive | inactive | inactive | – | – | – | – | – | – | – | – | –
O=c1[nH]cc(C(O)CI)c(=O)[nH]1 (stereo not given) | inactive | inactive | inactive | inactive | inactive | inactive | inactive | inactive | inactive | – | – | – | – | – | – | – | – | –
O=C(O)/C=C/c1c[nH]c(=O)[nH]c1=O | inactive | inactive | inactive | inactive | inactive | inactive | inactive | inactive | inactive | – | – | – | – | – | – | – | – | –
O=c1[nH]cc(C(CI)OCC(F)(F)F)c(=O)[nH]1 (stereo not given) | inactive | inactive | inactive | inactive | inactive | inactive | inactive | inactive | inactive | – | – | – | – | – | – | – | – | –
CCOC(CI)c1c[nH]c(=O)[nH]c1=O (stereo not given) | inactive | inactive | inactive | inactive | inactive | inactive | inactive | inactive | inactive | – | – | – | – | – | – | – | – | –
CCCCCCCCC#Cc1c[nH]c(=O)[nH]c1=O | inactive | inactive | inactive | inactive | inactive | inactive | inactive | inactive | inactive | inactive | inactive | – | – | – | – | – | – | –
O=c1[nH]cc(C(CI)OCCBr)c(=O)[nH]1 (stereo not given) | inactive | inactive | inactive | inactive | inactive | inactive | inactive | inactive | inactive | – | – | – | – | – | – | – | – | –
O=c1[nH]cc(C(CI)OCCF)c(=O)[nH]1 (stereo not given) | inactive | inactive | inactive | inactive | inactive | inactive | inactive | inactive | inactive | – | – | – | – | – | – | – | – | –
CCCc1cc2c[nH]c(=O)nc2o1 | inactive | inactive | inactive | inactive | inactive | inactive | inactive | inactive | inactive | inactive | inactive | 100 µg/mL (≈ 561 µM) | 50% | – | 0% | – | – | –
COC(CCl)c1c[nH]c(=O)[nH]c1=O (stereo not given) | inactive | inactive | inactive | inactive | inactive | inactive | inactive | inactive | inactive | – | – | – | – | – | – | – | – | –
CCCCCCCCc1cc2c[nH]c(=O)nc2o1 | inactive | inactive | inactive | inactive | inactive | inactive | inactive | inactive | inactive | inactive | inactive | – | – | – | – | – | – | –
CCCCCCCCCCc1cc2c[nH]c(=O)nc2o1 | inactive | inactive | inactive | inactive | inactive | inactive | inactive | inactive | inactive | inactive | inactive | – | – | – | – | – | – | –
CCCCCc1cc2c[nH]c(=O)nc2o1 | inactive | inactive | inactive | inactive | inactive | inactive | inactive | inactive | inactive | inactive | inactive | – | – | – | – | – | – | –
CCCCCCCCCCCC#Cc1c[nH]c(=O)[nH]c1=O | inactive | inactive | inactive | inactive | inactive | inactive | inactive | inactive | inactive | inactive | inactive | – | – | – | – | – | – | –
CCCCCCCCCCC#Cc1c[nH]c(=O)[nH]c1=O | inactive | inactive | inactive | inactive | inactive | inactive | inactive | inactive | inactive | inactive | inactive | – | – | – | – | – | – | –
CCCC#Cc1c[nH]c(=O)[nH]c1=O | inactive | inactive | inactive | inactive | inactive | inactive | inactive | inactive | inactive | inactive | inactive | – | – | – | – | – | – | –
